# Screening data as filed in PubChem.
# RanGTP-Imp inh = inhibitors of RanGTP-importin-beta interaction, primary screen, biochemical, FRET, CFP-Ran, YFP-importin-beta, homogeneous; AID 2216, 2009; cell-free CFP-Ran/YFP-importin-beta FRET ratio; inhibition, % (no concentration beside the values); Ran GTPase (GTP-bound) - importin-beta complex; 1.1% of 300,000 active;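 active = more than half of the replicate wells show a fall in the fluorescence ratio signal beyond about 16%, limit read from the data, passing the limit was not always enough; inconclusive = exactly half of the replicate wells pass the set limit; inactive = fewer than half of replicates pass the limit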;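 also: 0% = DMSO wells and 100% = Ran loaded with GDP instead of GTP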
# p97 ATPase inh = inhibitors of human p97 ATPase, primary screen, biochemical; recombinant p97 ATPase, Kinase-Glo ATP luminescence, 3 h; inhibition, % at 8 µM; 0.42% of 220,000 active; AID 1481, 2009; in the data active = inhibition above about 15%;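 also: 0% = DMSO vehicle and 100% = wells lacking enzyme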
# Hck-Nef inh = inhibitors of Nef-activated human Hck kinase, primary screen, biochemical, Z-Lyte FRET, 384-well, Hck-YEEI. Tyrosine-protein kinase HCK (Homo sapiens), P08631. Recombinant Hck-YEEI plus Nef, Z-Lyte FRET kinase assay. inhibition, % at 20 µM. 0.68% of 220,000 active;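 active = Hck-Nef kinase inhibition above about 50%, limit read from the data; inactive = inhibition below that limit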;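 also: 0% = DMSO with Hck plus Nef and 100% = Hck alone without Nef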
# Target sequence (P08631 whole entry, looked up): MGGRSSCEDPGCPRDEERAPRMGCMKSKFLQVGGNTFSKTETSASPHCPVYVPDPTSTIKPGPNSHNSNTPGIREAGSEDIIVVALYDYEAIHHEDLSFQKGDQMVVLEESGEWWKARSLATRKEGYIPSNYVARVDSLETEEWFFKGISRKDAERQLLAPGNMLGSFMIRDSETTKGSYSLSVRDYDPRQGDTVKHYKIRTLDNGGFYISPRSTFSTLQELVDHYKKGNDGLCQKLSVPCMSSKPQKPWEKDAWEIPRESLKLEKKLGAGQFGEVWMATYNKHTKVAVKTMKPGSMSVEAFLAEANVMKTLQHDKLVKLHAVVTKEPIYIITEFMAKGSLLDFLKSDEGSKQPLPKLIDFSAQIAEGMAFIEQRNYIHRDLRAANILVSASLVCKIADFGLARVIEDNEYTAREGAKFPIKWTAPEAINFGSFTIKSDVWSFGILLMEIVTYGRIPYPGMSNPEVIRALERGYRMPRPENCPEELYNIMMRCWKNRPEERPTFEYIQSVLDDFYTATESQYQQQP
# Tb hexokinase = Trypanosoma brucei hexokinase 1 inhibitors, primary screen, biochemical, G6PDH-coupled NADH absorbance, MLSCN library; hexokinase 1 [Trypanosoma brucei]; recombinant TbHK1, G6PDH-coupled NADH A340; inhibition, % at 10 µM; 0.11% of 220,000 active; AID 1430, 2008;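 active = inhibition of 50% or more in the single-dose primary screen; inactive = inhibition below 50%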
# Runt-CBFb FRET = inhibitors of RUNX1 Runt–CBFb binding, primary screen, biochemical, FRET, Cerulean-Runt, Venus-CBFb, uHTS. 0.46% of 220,000 active. AID 1496, 2009. Cerulean-Runt/Venus-CBFb FRET ratio 530/480, 1 h. inhibition, % at 20 µM;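 active = inhibition over about 50% at 20 µM in the single-dose screen, limit read from the data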;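 also: 0% = DMSO wells and 100% = excess unlabeled CBFb competitor control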
#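 System: Cerulean-labeled Runt domain protein | Quantity: 100 nM of each labeled protein | Schedule: 1 h compound exposure, room temperature | Detection: Fluorescence energy transfer, 422 nm excitation, 530/480 nm emission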
# Runt-SMMHC FRET = inhibitors of RUNX1 Runt–CBFb-SMMHC binding, primary screen, biochemical, FRET, Cerulean-Runt, Venus-CBFb-SMMHC, uHTS | Cerulean-Runt/Venus-CBFb-SMMHC FRET ratio 530/480, 1 h | inhibition, % at 20 µM | 0.74% of 220,000 active | AID 1434, 2008;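 active = mean inhibition across duplicate retests at 20 µM reaching about 50%, limit read from the data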;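 also: 0% = DMSO wells and 100% = wells with excess untagged CBFb-SMMHC; inhibitors lower the FRET ratio by blocking Runt binding to CBFb-SMMHC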
# Starred values were filed as active, the others as inactive; ? = inconclusive; · = not tested or not shown. Only some compounds are listed: those with a hit (about 2.1% of all), similar ones and a draw of the others.
SMILES,RanGTP-Imp inh,p97 ATPase inh,Hck-Nef inh,Tb hexokinase,Runt-CBFb FRET,Runt-SMMHC FRET
O=C(c1cccs1)c1ccc(-c2cccs2)s1,41.7*,2.7,1.4,1.6,19.4,49.6
O=C(N/N=C/c1ccc(OCC(=O)N2CCOCC2)cc1)c1ccccc1Cl,-2.9,5.6,2.5,-5.9,1.9,-3.0
O=C(O)c1ccc(N/N=C/c2ccc(-c3cc(Cl)ccc3Cl)o2)cc1,83.3*,-2.4,45.4,20.0,69.8*,80.3*
O=C(O)COc1ccc2c(c1)O/C(=C\c1ccco1)C2=O,24.8*,·,·,·,·,·
O=C(O)C1Sc2[nH]c(=O)sc2C2c3ccc(O)cc3OC(=O)C12 (configuration not stated),·,12.0,29.9,-2.0,19.6,87.4*
Cc1csc2nc(NC(=O)c3ccccc3)sc(=O)c12,-0.4,11.6,0.8,-27.2,3.6,5.8
Cc1ccc(N2CC(C(=O)Nc3nnc(SCC(=O)Nc4cc(C)on4)s3)CC2=O)cc1 (configuration not stated),-2.2,3.0,8.9,11.9,-5.3,-5.0
O=C(O)c1cc(S(=O)(=O)O)cc(Nc2c3ccccc3nc3ccccc23)c1O,101.8*,·,·,·,·,·
COc1cc([N+](=O)[O-])ccc1NC(=O)CSc1nncn1-c1cccnc1,-2.0,·,·,·,·,·
COc1ccc(CNC(=O)C(C)OC(=O)CCN2C(=O)C3CC=CCC3C2=O)cc1 (configuration not stated),1.0,·,·,·,·,·
COc1ccc(OC)c(NC(=O)c2cc3oc4ccccc4c3cc2O)c1,3.7,6.1,6.2,-0.3,46.3,96.5*
O=S(=O)(c1ccccc1)N1N=C(c2cccs2)CC1c1ccc(Br)cc1 (configuration not stated),-4.5,1.7,0.9,-0.6,1.2,2.7
CCOC(=O)COc1ccc2c(C#N)c3ccccn3c2c1,4.9,7.2,-10.4,1.1,19.7,92.2*
O=[N+]([O-])c1ccc(S(=O)(=O)NCC2COc3ccccc3O2)cc1 (configuration not stated),186.9*,·,·,·,·,·
Cc1cc(C)nc(SC(C(=O)O)c2ccccc2)n1 (configuration not stated),2.8,6.2,0.9,3.3,0.1,3.0
CCc1nnc(NC(=O)CCc2ccccc2OC)s1,2.1,·,·,·,·,·
N#Cc1c2ccc(OCC(N)=O)cc2n2ccccc12,55.0*,2.3,-59.6,-7.3,19.9,86.0*
CCOc1ccc(S(=O)(=O)N2CCCC(C(=O)NC3CC3)C2)cc1Cl (configuration not stated),2.2,·,·,·,·,·
CCOC(=O)c1c2ccc(OCC(=O)N/N=C/c3ccccc3C(F)(F)F)cc2n2ccccc12,·,-1.4,7.9,-9.6,-2.0,-14.6
N#C/C(=C(/O)COC(=O)CCc1ccc(S(=O)(=O)N2CCOCC2)cc1)c1nc2ccccc2[nH]1,28.8*,1.7,7.2,-1.8,12.9,49.0
CCCC(=O)Nc1nn(CC(C)C)c2nc3cc(C)ccc3cc12,28.1*,·,·,·,·,·
CCCCn1nc(NC(=O)CC(C)C)c2cc3cc(OC)ccc3nc21,83.6*,·,·,·,·,·
COc1ccc(CN2CCC(n3nccc3NC(=O)C3CCCC3)CC2)cc1,0.5,·,·,·,·,·
CN1CCCC1CCNc1ccc2oc3ccccc3c(=O)c2c1 (configuration not stated),-72.7,·,·,·,·,·
COc1ccc(C2C3=C(CC(C)(C)CC3=O)Nc3c2c(=O)[nH]c(=O)n3Cc2ccccc2)cc1 (configuration not stated),83.7*,-0.8,1.0,3.5,101.7*,40.3
SMILES,RanGTP-Imp inh,p97 ATPase inh,Hck-Nef inh,Tb hexokinase,Runt-CBFb FRET,Runt-SMMHC FRET
CCCSc1ccc(-c2nn(-c3ccccc3)cc2/C=C(/C#N)C(=O)NCCCOC)cc1,4.2,6.9,5.8,21.7,-14.5,-16.0
CCOC(=O)c1cc(C#N)c(SCC(=O)c2cc(C#N)c(SC)nc2C)nc1C,19.8*,·,·,·,-10.5,40.7
COC(=O)C1Sc2[nH]c(=O)sc2C2c3ccccc3OC(=O)C12 (configuration not stated),60.5*,4.5,-0.5,2.4,16.8,-4.3
CCCCn1nc(NC(=O)CCC)c2cc3cc(OC)ccc3nc21,71.2*,·,·,·,·,·
c1ccc(CCNc2ccnc3cc4ccccc4cc23)cc1,151.9*,5.2,156.0*,5.1,36.5,92.9*
CCOc1ccc(CCNC(=O)c2nnn(CC(=O)Nc3ccccc3C)c2N)cc1OCC,1.7,·,·,·,·,·
CCN(CC)CCN1C(=O)c2oc3ccccc3c(=O)c2C1c1ccc(F)cc1 (configuration not stated),1.7,-0.5,-0.7,-0.8,0.4,-4.0
COc1ccc(C#Cc2ccc3c(=O)c4ccccc4n(C)c3c2)cc1,87.9*,·,·,·,·,·
O=C1NN(c2ccccc2)C(=O)/C1=C\c1cccc(OC(=O)c2cccs2)c1,-2.2,5.9,7.5,-2.1,2.9,10.8
CC(=O)N1CCN(c2nc3cc4c(cc3nc2NS(=O)(=O)c2ccccc2)OCCO4)CC1,43.5*,8.2,10.0,-15.9,92.5*,43.6
CSc1nnc(SCC#N)s1,?,-1.5,-1.2,-0.7,0.7,5.1
Cc1cc(C)cc(C(=O)Nc2cccc(NC(=O)c3ccco3)c2)c1,2.8,·,·,·,·,·
COc1ccc2c(c1O)-c1ccccc1CCN(C)C2,1.8,-2.7,5.1,-2.6,2.5,2.3
CCCOC(=O)C1=C(C)NC2=C(C(=O)CC(C)(C)C2)C1c1ccc(N(C)C)cc1 (configuration not stated),4.6,0.7,3.8,-4.9,2.5,11.8
CCCCC(=O)Nc1cccc(NC(=O)c2ccc(Br)o2)c1,38.0*,2.5,2.1,3.8,0.2,0.5
N=c1c(C(=O)NC2CCCCC2)cc2c(=O)n3ccccc3nc2n1Cc1ccco1,64.6*,·,·,·,·,·
CCCn1nc(NC(=O)C2CCCO2)c2cc3cc(C)ccc3nc21 (configuration not stated),55.7*,-2.9,39.8,-7.9,42.9,58.7*
Cc1ccc2cc(C#N)c(N3CCN(C(=O)c4ccccc4)CC3)nc2c1,7.1,·,·,·,·,·
COc1ccc(CCn2c(=N)c(S(=O)(=O)c3ccccc3)cc3c(=O)n4ccccc4nc32)cc1,-0.9,·,·,·,·,·
